{"source": "ChEMBL document CHEMBL5104229", "about": "“Novel tetrahydropyrimidinyl-substituted benzimidazoles and benzothiazoles: synthesis, antibacterial activity, DNA interactions and ADME profiling” (RSC Med Chem, 2022)", "key": {"Streptococcus pneumoniae [1]": {"tested_on": "Streptococcus pneumoniae", "test": "Antibacterial activity against Macrolide resistant Streptococcus pneumoniae clinical isolate B0326 assessed as inhibition of bacterial growth incubated for 20 to 22 hrs by broth microdilution method", "assay_type": "functional", "conditions": "time 20-22 hrs", "method_in_brief": "(§1)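 CLSI broth microdilution MIC in cation-adjusted Mueller Hinton broth supplemented with 5% horse serum for streptococci. Twofold dilutions across a 128–0.25 range. Strains grown on MHA with 5% sheep blood; inoculum by direct colony suspension, 5 × 10^4 CFU per well. Read visually after 20–22 h at 37 °C in ambient air; azithromycin and ampicillin as reference antibiotics.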"}, "Streptococcus pyogenes [2]": {"tested_on": "Streptococcus pyogenes", "test": "Antibacterial activity against Macrolide resistant Streptococcus pyogenes clinical isolate B0545 assessed as inhibition of bacterial growth incubated for 20 to 22 hrs by broth microdilution method", "assay_type": "functional", "conditions": "time 20-22 hrs", "method_in_brief": "as §1"}, "Enterococcus faecalis": {"tested_on": "Enterococcus faecalis", "test": "Antibacterial activity against Enterococcus faecalis ATCC29212 assessed as inhibition of bacterial growth incubated for 20 to 22 hrs by broth microdilution method", "assay_type": "functional", "conditions": "time 20-22 hrs", "method_in_brief": "(§2)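 Broth microdilution per CLSI in cation-adjusted Mueller–Hinton broth, twofold dilutions over […]. Inoculum by direct colony suspension, 5 × 10^4 CFU per well. E. coli and S. aureus grown on MHA; E. faecalis, M. catarrhalis and streptococci on MHA with 5% sheep blood; streptococcal broth supplemented with 5% horse serum. MIC read visually after 20–22 h at 37 °C, ambient air.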"}, "Moraxella catarrhalis": {"tested_on": "Moraxella catarrhalis", "test": "Antibacterial activity against Moraxella catarrhalis ATCC 23246 assessed as inhibition of bacterial growth incubated for 20 to 22 hrs by broth microdilution method", "assay_type": "functional", "conditions": "time 20-22 hrs", "method_in_brief": "as §2"}, "Streptococcus pyogenes [3]": {"tested_on": "Streptococcus pyogenes", "test": "Antibacterial activity against Macrolide sensitive Streptococcus pyogenes clinical isolate B0542 assessed as inhibition of bacterial growth incubated for 20 to 22 hrs by broth microdilution method", "assay_type": "functional", "conditions": "time 20-22 hrs", "method_in_brief": "as §2"}, "Escherichia coli": {"tested_on": "Escherichia coli", "test": "Antibacterial activity against hypersensitive AcrAB deficient Escherichia coli assessed as inhibition of bacterial growth incubated for 20 to 22 hrs by broth microdilution method", "assay_type": "functional", "conditions": "time 20-22 hrs", "method_in_brief": "as §2"}, "Streptococcus pneumoniae [4]": {"tested_on": "Streptococcus pneumoniae", "test": "Antibacterial activity against Macrolide sensitive Streptococcus pneumoniae clinical isolate B0652 assessed as inhibition of bacterial growth incubated for 20 to 22 hrs by broth microdilution method", "assay_type": "functional", "conditions": "time 20-22 hrs", "method_in_brief": "as §1"}, "Staphylococcus aureus": {"tested_on": "Staphylococcus aureus", "test": "Antibacterial activity against Staphylococcus aureus ATCC 29213 incubated assessed as inhibition of bacterial growth for 20 to 22 hrs by broth microdilution method", "assay_type": "functional", "conditions": "time 20-22 hrs", "method_in_brief": "as §2"}, "AT rich DNA [5]": {"tested_on": "AT rich DNA", "test": "Binding affinity to double stranded [poly(dA-dT)2] DNA (unknown origin) minor groove assessed as effect on CD spectrum at pH 7 by CD spectroscopy", "assay_type": "nucleic-acid assay", "method_in_brief": "(§3)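 CD titration at 25 °C, sodium cacodylate buffer pH 7, I = 0.05 mol dm−3: portions of compound stock (1 × 10−3 mol dm−3 in water, or DMSO for one compound) added to polynucleotide, e.g. poly(dAdT)2 at 2.0 × 10−5 mol dm−3. Scan 500–220 nm, 200 nm min−1, 3 accumulations. Polynucleotide concentration as phosphate.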"}, "Calf thymus DNA [6]": {"tested_on": "Calf thymus DNA", "test": "Binding affinity to calf thymus double stranded DNA assessed as stabilization of DNA by measuring change in melting temperature at pH 7 by UV/Vis-spectrophotometry", "assay_type": "nucleic-acid assay", "conditions": "Bos taurus", "method_in_brief": "(§4)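 Thermal denaturation in sodium cacodylate buffer, pH 7.0, I = 0.05 mol dm−3, compound/polynucleotide ratio r = 0.3. Absorbance at 260 nm followed versus temperature, ligand absorbance subtracted, scale normalized. Tm from first-derivative maximum, checked by tangent method. ΔTm = Tm(complex) − Tm(free nucleic acid), mean of at least two runs, error ±0.5 °C. ctDNA sonicated and filtered.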"}, "[7]": {"test": "Cytotoxicity against human HepG2 cells assessed as reduction in cell viability incubated overnight by MTT assay", "assay_type": "toxicity, cell-based"}, "Calf thymus DNA [8]": {"tested_on": "Calf thymus DNA", "test": "Binding affinity to calf thymus double stranded DNA minor groove assessed as assessed as effect on CD spectrum at pH 7 by CD spectroscopy", "assay_type": "nucleic-acid assay", "conditions": "Bos taurus", "method_in_brief": "as §3"}, "AT rich DNA [9]": {"tested_on": "AT rich DNA", "test": "Binding affinity to double stranded [poly(dA-dT)2] DNA (unknown origin) assessed as stabilization of DNA by measuring change in melting temperature at pH 7 by UV/Vis-spectrophotometry", "assay_type": "nucleic-acid assay", "conditions": "Homo sapiens", "method_in_brief": "as §4"}, "AT rich DNA [10]": {"tested_on": "AT rich DNA", "test": "Binding affinity to double stranded [poly(dA-dT)2] DNA (unknown origin) assessed as binding constant at pH 7 by fluorescence spectroscopy", "assay_type": "nucleic-acid assay", "conditions": "Homo sapiens", "method_in_brief": "(§5)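 Fluorimetric titration at 25 °C, sodium cacodylate buffer pH 7.0, I = 0.05 mol dm−3: polynucleotide portions added to compound (e.g. 1 × 10−6 mol dm−3). Excitation ≥ 300 nm to avoid inner filter effect. Data fitted by Scatchard equation, recalculated at fixed n = 0.2 [bound compound]/[polynucleotide]; I/I0 is the calculated complex fluorescence over starting compound fluorescence.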"}, "AT rich DNA [11]": {"tested_on": "AT rich DNA", "test": "Binding affinity to double stranded [poly(dA-dT)2] DNA (unknown origin) assessed as change in fluorescence intensity at pH 7 by fluorescence spectroscopy relative to control", "assay_type": "nucleic-acid assay", "conditions": "Homo sapiens", "method_in_brief": "as §5"}}, "note": "Activity calls are given as the source filed them. The rule behind the calls is not given here."}
{"smiles": "CC[C@H]1OC(=O)[C@H](C)[C@@H](O[C@H]2C[C@@](C)(OC)[C@@H](O)[C@H](C)O2)[C@H](C)[C@@H](O[C@@H]2O[C@H](C)C[C@H](N(C)C)[C@H]2O)[C@](C)(O)C[C@@H](C)CN(C)[C@H](C)[C@@H](O)[C@]1(C)O", "note": "[AZITHROMYCIN]", "values": [{"measurement": "MIC", "setting": "Streptococcus pneumoniae [1]", "value": 16, "unit": "µg/mL"}, {"measurement": "MIC", "setting": "Streptococcus pyogenes [2]", "value": 8, "unit": "µg/mL"}, {"measurement": "MIC", "setting": "Enterococcus faecalis", "value": 0.125, "unit": "µg/mL"}, {"measurement": "MIC", "setting": "Moraxella catarrhalis", "value": 8, "unit": "µg/mL"}, {"measurement": "MIC", "setting": "Streptococcus pyogenes [3]", "value": 0.125, "unit": "µg/mL"}, {"measurement": "MIC", "setting": "Escherichia coli", "value": 0.5, "unit": "µg/mL"}, {"measurement": "MIC", "setting": "Streptococcus pneumoniae [4]", "value": 0.125, "unit": "µg/mL"}, {"measurement": "MIC", "setting": "Staphylococcus aureus", "value": 2, "unit": "µg/mL"}]}
{"smiles": "Cl.c1ccc(Cn2cc(COc3ccc(-c4nc5ccc(C6=NCCCN6)cc5s4)cc3)nn2)cc1", "values": [{"measurement": "MIC", "setting": "Enterococcus faecalis", "value": 128, "unit": "µg/mL"}, {"measurement": "MIC", "setting": "Moraxella catarrhalis", "value": 4, "unit": "µg/mL"}, {"measurement": "MIC", "setting": "Escherichia coli", "value": 32, "unit": "µg/mL"}, {"measurement": "MIC", "setting": "Staphylococcus aureus", "value": 128, "unit": "µg/mL"}]}
{"smiles": "Cl.O=C(COc1ccc(-c2nc3ccc(C4=NCCCN4)cc3s2)cc1F)c1ccccc1", "values": [{"measurement": "Activity", "setting": "AT rich DNA [5]", "value": "Active"}, {"measurement": "ΔTm", "setting": "Calf thymus DNA [6]", "value": 0, "unit": "°C"}, {"measurement": "MIC", "setting": "Streptococcus pneumoniae [1]", "value": 128, "unit": "µg/mL"}, {"measurement": "MIC", "setting": "Streptococcus pyogenes [2]", "value": 128, "unit": "µg/mL"}, {"measurement": "MIC", "setting": "Enterococcus faecalis", "value": 128, "unit": "µg/mL"}, {"measurement": "IC50", "setting": "[7]", "value": "> 100", "unit": "µM"}, {"measurement": "MIC", "setting": "Moraxella catarrhalis", "value": 4, "unit": "µg/mL"}, {"measurement": "Activity", "setting": "Calf thymus DNA [8]", "value": "Active"}, {"measurement": "MIC", "setting": "Streptococcus pyogenes [3]", "value": 32, "unit": "µg/mL"}, {"measurement": "MIC", "setting": "Escherichia coli", "value": 16, "unit": "µg/mL"}, {"measurement": "ΔTm", "setting": "AT rich DNA [9]", "value": 3.8, "unit": "°C"}, {"measurement": "MIC", "setting": "Streptococcus pneumoniae [4]", "value": 32, "unit": "µg/mL"}, {"measurement": "MIC", "setting": "Staphylococcus aureus", "value": 128, "unit": "µg/mL"}]}
{"smiles": "Cl.Fc1cc(-c2nc3ccc(C4=NCCCN4)cc3s2)ccc1OCc1c[nH]nn1", "values": [{"measurement": "MIC", "setting": "Enterococcus faecalis", "value": "> 128", "unit": "µg/mL"}, {"measurement": "MIC", "setting": "Moraxella catarrhalis", "value": "> 128", "unit": "µg/mL"}, {"measurement": "MIC", "setting": "Escherichia coli", "value": "> 128", "unit": "µg/mL"}, {"measurement": "MIC", "setting": "Staphylococcus aureus", "value": 128, "unit": "µg/mL"}]}
{"smiles": "COc1cc(-c2nc3ccc(C4=NCCCN4)cc3s2)ccc1OCc1c[nH]nn1.Cl", "values": [{"measurement": "MIC", "setting": "Enterococcus faecalis", "value": "> 128", "unit": "µg/mL"}, {"measurement": "MIC", "setting": "Moraxella catarrhalis", "value": 32, "unit": "µg/mL"}, {"measurement": "MIC", "setting": "Escherichia coli", "value": 128, "unit": "µg/mL"}, {"measurement": "MIC", "setting": "Staphylococcus aureus", "value": "> 128", "unit": "µg/mL"}]}
{"smiles": "Cl.O=C(COc1ccc(-c2nc3ccc(C4=NCCCN4)cc3s2)cc1)c1ccccc1", "values": [{"measurement": "Activity", "setting": "AT rich DNA [5]", "value": "Active"}, {"measurement": "log Ks", "setting": "AT rich DNA [10]", "value": 5.3}, {"measurement": "ΔTm", "setting": "Calf thymus DNA [6]", "value": 0, "unit": "°C"}, {"measurement": "fold change (FC)", "setting": "AT rich DNA [11]", "value": 4.9}, {"measurement": "MIC", "setting": "Enterococcus faecalis", "value": "> 128", "unit": "µg/mL"}, {"measurement": "MIC", "setting": "Moraxella catarrhalis", "value": 8, "unit": "µg/mL"}, {"measurement": "Activity", "setting": "Calf thymus DNA [8]", "value": "Active"}, {"measurement": "MIC", "setting": "Escherichia coli", "value": 32, "unit": "µg/mL"}, {"measurement": "ΔTm", "setting": "AT rich DNA [9]", "value": 3.1, "unit": "°C"}, {"measurement": "MIC", "setting": "Staphylococcus aureus", "value": 128, "unit": "µg/mL"}]}
{"smiles": "Cl.c1cc(-c2nc3ccc(C4=NCCCN4)cc3s2)ccc1OCc1c[nH]nn1", "values": [{"measurement": "MIC", "setting": "Enterococcus faecalis", "value": "> 128", "unit": "µg/mL"}, {"measurement": "MIC", "setting": "Moraxella catarrhalis", "value": 32, "unit": "µg/mL"}, {"measurement": "MIC", "setting": "Escherichia coli", "value": "> 128", "unit": "µg/mL"}, {"measurement": "MIC", "setting": "Staphylococcus aureus", "value": "> 128", "unit": "µg/mL"}]}
{"smiles": "COc1cc(-c2nc3ccc(C4=NCCCN4)cc3s2)ccc1OCc1ccccn1.Cl", "values": [{"measurement": "MIC", "setting": "Enterococcus faecalis", "value": "> 128", "unit": "µg/mL"}, {"measurement": "MIC", "setting": "Moraxella catarrhalis", "value": 32, "unit": "µg/mL"}, {"measurement": "MIC", "setting": "Escherichia coli", "value": 128, "unit": "µg/mL"}, {"measurement": "MIC", "setting": "Staphylococcus aureus", "value": "> 128", "unit": "µg/mL"}]}
{"smiles": "COc1cc(-c2nc3ccc(C4=NCCCN4)cc3s2)ccc1OCc1cn(Cc2ccccc2)nn1.Cl", "values": [{"measurement": "MIC", "setting": "Enterococcus faecalis", "value": 128, "unit": "µg/mL"}, {"measurement": "MIC", "setting": "Moraxella catarrhalis", "value": 16, "unit": "µg/mL"}, {"measurement": "MIC", "setting": "Escherichia coli", "value": 64, "unit": "µg/mL"}, {"measurement": "MIC", "setting": "Staphylococcus aureus", "value": "> 128", "unit": "µg/mL"}]}
{"smiles": "CC1(C)S[C@@H]2[C@H](NC(=O)[C@H](N)c3ccccc3)C(=O)N2[C@H]1C(=O)O", "note": "[AMPICILLIN]", "values": [{"measurement": "MIC", "setting": "Streptococcus pneumoniae [1]", "value": 0.25, "unit": "µg/mL"}, {"measurement": "MIC", "setting": "Streptococcus pyogenes [2]", "value": 0.25, "unit": "µg/mL"}, {"measurement": "MIC", "setting": "Streptococcus pyogenes [3]", "value": 0.25, "unit": "µg/mL"}, {"measurement": "MIC", "setting": "Streptococcus pneumoniae [4]", "value": 0.25, "unit": "µg/mL"}]}
